Measured values from ChEMBL document CHEMBL1132976, “Biarylcarbamoylindolines are novel and selective 5-HT(2C) receptor inverse agonists: identification of 5-methyl-1-[[2-[(2-methyl-3-pyridyl)oxy]- 5-pyridyl]carbamoyl]-6-trifluoromethylindoline (SB-243213) as a potential antidepressant/anxiolytic agent” (J Med Chem, 2000).

Experiments:
Cytochrome P450 1A2 = target: T1, Cytochrome P450 1A2 (Homo sapiens, UniProt P05177); test: Inhibition of heterologously expressed human cytochrome P450 1A2.; type: ADME
T1 sequence (P05177 whole entry): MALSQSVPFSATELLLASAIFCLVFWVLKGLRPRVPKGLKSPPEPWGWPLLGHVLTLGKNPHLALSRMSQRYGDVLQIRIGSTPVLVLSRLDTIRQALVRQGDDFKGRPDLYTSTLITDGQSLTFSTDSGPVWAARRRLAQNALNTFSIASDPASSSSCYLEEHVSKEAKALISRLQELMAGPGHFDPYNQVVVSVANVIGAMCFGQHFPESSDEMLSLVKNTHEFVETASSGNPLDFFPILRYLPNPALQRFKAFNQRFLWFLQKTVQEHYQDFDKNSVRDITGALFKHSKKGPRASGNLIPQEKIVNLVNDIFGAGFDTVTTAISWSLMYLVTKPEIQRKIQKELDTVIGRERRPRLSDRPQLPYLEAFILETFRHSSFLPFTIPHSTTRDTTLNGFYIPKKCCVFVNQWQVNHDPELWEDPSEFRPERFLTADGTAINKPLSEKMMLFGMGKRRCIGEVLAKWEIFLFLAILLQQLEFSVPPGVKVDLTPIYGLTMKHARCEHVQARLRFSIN
Outline: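 Heterologously expressed human CYP1A2 in an isoform-selective assay. Substrate: caffeine N3-demethylation at 500 µM, at the substrate Km.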

[1] = target: Serotonin 2 receptors; 5-HT2a & 5-HT2c (Homo sapiens) (UniProt P28223+P28335); test: Selectivity index determined from binding affinities of 5-HT2C and 5-HT2A.; type: protein assay
Sequence of Serotonin 2 receptors; 5-HT2a & 5-HT2c (Homo sapiens) (P28223 whole entry, looked up, one chain of several): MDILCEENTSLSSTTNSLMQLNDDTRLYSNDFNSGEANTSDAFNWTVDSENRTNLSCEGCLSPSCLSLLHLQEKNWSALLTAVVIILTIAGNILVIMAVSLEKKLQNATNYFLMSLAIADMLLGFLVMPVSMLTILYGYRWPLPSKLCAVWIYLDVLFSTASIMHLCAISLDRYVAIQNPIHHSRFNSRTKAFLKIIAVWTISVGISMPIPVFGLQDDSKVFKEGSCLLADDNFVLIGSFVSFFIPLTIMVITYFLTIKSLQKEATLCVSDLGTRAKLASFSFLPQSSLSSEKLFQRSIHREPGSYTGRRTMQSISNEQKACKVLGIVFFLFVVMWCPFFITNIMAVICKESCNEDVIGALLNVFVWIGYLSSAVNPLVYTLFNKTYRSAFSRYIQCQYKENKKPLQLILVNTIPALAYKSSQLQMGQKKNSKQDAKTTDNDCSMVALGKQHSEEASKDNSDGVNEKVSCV

[2] = target: 5-hydroxytryptamine receptor 2A (Homo sapiens, UniProt P28223); test: Binding affinity towards human cloned 5-hydroxytryptamine receptor 2A in HEK293 cells, using [3H]ketanserin as radioligand.; type: cell-based
Sequence of 5-hydroxytryptamine receptor 2A (P28223 whole entry): as the sequence (P28223 whole entry, looked up, one chain of several) above
Outline: (§1)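 Competition binding at human cloned receptors expressed in HEK 293 cells. Radioligands: [3H]ketanserin for 5-HT2A, [3H]5-HT for 5-HT2B, [3H]mesulergine for 5-HT2C. Values are pKi, given as the mean of at least two determinations, each within 0.2 log unit of the mean.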

[3] = target: T2, 5-hydroxytryptamine receptor 2C (Homo sapiens, UniProt P28335); test: Binding affinity towards human cloned 5-hydroxytryptamine receptor 2C in HEK293 cells, using [3H]mesulergine as radioligand.; type: cell-based; outline: as §1
T2 sequence (P28335 whole entry): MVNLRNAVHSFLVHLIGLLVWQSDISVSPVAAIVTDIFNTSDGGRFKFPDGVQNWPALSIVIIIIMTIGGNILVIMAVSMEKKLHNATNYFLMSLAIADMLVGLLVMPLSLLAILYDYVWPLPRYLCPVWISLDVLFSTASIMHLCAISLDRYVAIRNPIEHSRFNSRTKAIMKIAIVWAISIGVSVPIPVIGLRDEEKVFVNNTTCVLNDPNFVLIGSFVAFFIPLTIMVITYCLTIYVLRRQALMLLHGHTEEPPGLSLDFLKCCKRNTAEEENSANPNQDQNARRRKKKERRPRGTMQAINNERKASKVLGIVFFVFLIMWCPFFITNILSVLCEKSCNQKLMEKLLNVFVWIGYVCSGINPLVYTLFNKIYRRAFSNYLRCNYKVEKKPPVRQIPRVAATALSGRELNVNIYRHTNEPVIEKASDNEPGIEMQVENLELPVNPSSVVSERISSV

[4] = target: T3, 5-hydroxytryptamine receptor 2B (Homo sapiens, UniProt P41595); test: Displacement of [3H]5-HT from human 5-hydroxytryptamine 2B receptor expressed in HEK293 cells; type: cell-based; outline: as §1
T3 sequence (P41595 whole entry): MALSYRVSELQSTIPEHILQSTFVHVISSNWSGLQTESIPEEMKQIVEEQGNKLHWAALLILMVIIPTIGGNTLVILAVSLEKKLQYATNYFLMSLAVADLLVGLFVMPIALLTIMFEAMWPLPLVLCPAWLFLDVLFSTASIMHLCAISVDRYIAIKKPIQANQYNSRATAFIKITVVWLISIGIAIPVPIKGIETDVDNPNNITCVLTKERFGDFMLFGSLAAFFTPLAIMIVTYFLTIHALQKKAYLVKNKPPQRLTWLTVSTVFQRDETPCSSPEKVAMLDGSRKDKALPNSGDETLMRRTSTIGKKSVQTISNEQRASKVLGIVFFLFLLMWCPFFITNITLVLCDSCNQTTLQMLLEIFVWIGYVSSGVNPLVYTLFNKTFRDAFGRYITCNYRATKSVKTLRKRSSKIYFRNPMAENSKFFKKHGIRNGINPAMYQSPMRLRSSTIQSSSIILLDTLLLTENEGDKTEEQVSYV

Rattus norvegicus = test: Dose required to reverse mCPP induced hypolocomotion in rat after oral administration.; type: functional; conditions: read-out: ID50 (the source's name)
Outline: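 Rat hypolocomotion model. The test compound was given orally, and mCPP was given at 7 mg/kg ip 30 min before the test. ID50 (mg/kg po) is the dose that reverses mCPP-induced hypolocomotion by 50%.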

[5] = target: Serotonin receptor (2b and 2c) (Homo sapiens) (UniProt P41595+P28335); test: Selectivity index determined from the binding affinities of 5-HT2C and 5-HT2B.; type: protein assay
[6] = target: T3, 5-hydroxytryptamine receptor 2B; test: Binding affinities towards human cloned 5-hydroxytryptamine 2B receptor in HEK293 cells using [3H]5-HT as radioligand.; type: cell-based; outline: as §1

| SMILES | IC50 (Cytochrome P450 1A2) | Selectivity [1] | Ki [2] | Ki [3] | Ki [4] | Selectivity [5] | Ki [6] | inhibition at 1 µM (Cytochrome P450 1A2) | Inhibition (Cytochrome P450 1A2) | ED50 (Rattus norvegicus) |
| --- | --- | --- | --- | --- | --- | --- | --- | --- | --- | --- |
| COc1cc2c(cc1C(F)(F)F)N(C(=O)Nc1cccnc1)CC2 | 20 nM | 120 | – | – | – | – | – | – | – | – |
| COc1cc2c(cc1C(F)(F)F)N(C(=O)Nc1cc(-c3cccnc3)ccc1F)CC2 | – | 4 | 7940 nM | 2000 nM | – | 1 | 2000 nM | – | – | – |
| COc1cc2c(cc1C(F)(F)F)N(C(=O)Nc1cncc(-c3cc(F)cc(F)c3)c1)CC2 | – | 15 | 1260 nM | 79.4 nM | 501 nM | 6 | – | – | – | – |
| COc1cc2c(cc1C(F)(F)F)N(C(=O)Nc1ccc(C)c(-c3cccnc3)c1)CC2 | 7000 nM | 5000 | 5010 nM | 1 nM | – | 5 | 5.01 nM | – | – | 1.6 mg/kg |
| COc1cc2c(cc1C(F)(F)F)N(C(=O)Nc1ccc(C)c(-c3cnccc3C)c1)CC2 | > 100000 nM | > 20000 | > 6310 nM | 0.316 nM | – | 12 | 3.98 nM | – | – | 1.4 mg/kg |
| COc1cc2c(cc1C(F)(F)F)N(C(=O)Nc1cc(Br)cc(-c3cccnc3)c1)CC2 | 7000 nM | > 500 | > 1000 nM | 2 nM | – | 10 | 20 nM | – | – | 5 mg/kg |
| COc1cc2c(cc1C(F)(F)F)N(C(=O)Nc1cncc(-c3c(F)cccc3F)c1)CC2 | – | > 420 | > 10000 nM | 25.1 nM | 100 nM | 4 | – | – | – | – |
| COc1cc2c(cc1C(F)(F)F)N(C(=O)Nc1cc(-c3ccccc3)cc(-c3cccnc3)c1)CC2 | – | 250 | 631 nM | 2.51 nM | – | 6 | 15.8 nM | – | – | > 5 mg/kg |
| COc1cc2c(cc1C(F)(F)F)N(C(=O)Nc1cc(F)c(C)c(-c3cccnc3)c1)CC2 | – | 1600 | 1580 nM | 0.631 nM | – | 13 | 7.94 nM | – | – | > 5 mg/kg |
| COc1cc2c(cc1C(F)(F)F)N(C(=O)Nc1cccc(-c3ccccn3)c1)CC2 | – | 25 | 501 nM | 20 nM | – | – | – | 3% | – | – |
| COc1cc2c(cc1C(F)(F)F)N(C(=O)Nc1ccc(-c3ccncc3)cc1)CC2 | – | > 2000 | > 10000 nM | 5.01 nM | – | 3 | 12.6 nM | – | – | – |
| COc1cc2c(cc1C(F)(F)F)N(C(=O)Nc1ccc(Cl)c(-c3cnccc3C)c1)CC2 | 11000 nM | > 1500 | > 1000 nM | 0.631 nM | – | – | – | – | – | 1.4 mg/kg |
| COc1cc2c(cc1C(F)(F)F)N(C(=O)Nc1ccc(Cl)c(-c3cccnc3)c1)CC2 | 73000 nM | 250 | 1260 nM | 5.01 nM | – | 5 | 25.1 nM | – | – | 5.5 mg/kg |
| COc1cc2c(cc1C(F)(F)F)N(C(=O)Nc1ccc(-c3cccnc3)cc1)CC2 | – | 250 | 3980 nM | 15.8 nM | – | 0.6 | 10 nM | – | – | > 10 mg/kg |

Further lines, with some results ahead:

| IC50 (Cytochrome P450 1A2) | Selectivity [1] | Ki [2] | Ki [3] | Ki [4] | Selectivity [5] | Ki [6] | inhibition at 1 µM (Cytochrome P450 1A2) | Inhibition (Cytochrome P450 1A2) | SMILES | ED50 (Rattus norvegicus) |
| --- | --- | --- | --- | --- | --- | --- | --- | --- | --- | --- |
| – | 16 | 398 nM | 25.1 nM | – | – | – | – | – | COc1cc2c(cc1C(F)(F)F)N(C(=O)Nc1cccc(-c3cccnc3)c1C)CC2 | – |
| – | 40 | 251 nM | 6.31 nM | 63.1 nM | – | – | – | – | COc1cc2c(cc1C(F)(F)F)N(C(=O)Nc1cncc(-c3ccc(F)cc3)c1)CC2 | 10 mg/kg |
| – | 50 | 79.4 nM | 1.58 nM | 7.94 nM | 5 | – | – | – | CSc1cc2c(cc1C(F)(F)F)N(C(=O)Nc1cccc(-c3cccnc3)c1)CC2 | – |
| 2000 nM | 500 | 251 nM | 0.501 nM | – | 16 | 7.94 nM | – | – | COc1cc2c(cc1C(F)(F)F)N(C(=O)Nc1cc3c(c(-c4cccnc4)c1)OCC3)CC2 | 2 mg/kg |
| – | 400 | 251 nM | 0.631 nM | – | – | – | 8% | – | COc1cc2c(cc1C(F)(F)F)N(C(=O)Nc1cccc(-c3cnccc3C)c1)CC2 | 5 mg/kg |
| 4000 nM | 200 | 200 nM | 1 nM | – | 8 | 7.94 nM | – | – | COc1cc2c(cc1C(F)(F)F)N(C(=O)Nc1cccc(-c3cccnc3)c1)CC2 | 0.6 mg/kg |
| – | 80 | 100 nM | 1.26 nM | – | 16 | 20 nM | – | – | COc1cc2c(cc1C(F)(F)F)N(C(=O)Nc1ccc(Oc3cccnc3)nc1)CC2 | 0.7 mg/kg |
| – | 25 | 251 nM | 10 nM | – | 0.5 | 5.01 nM | – | – | COc1cc2c(cc1C(F)(F)F)N(C(=O)Nc1cccc(-c3cccnc3)c1Cl)CC2 | – |
| – | 400 | 200 nM | 0.501 nM | – | 30 | 15.8 nM | – | 3% | COc1ccc(NC(=O)N2CCc3cc(OC)c(C(F)(F)F)cc32)cc1-c1cccnc1 | 1.2 mg/kg |
| – | 80 | 200 nM | 2.51 nM | – | 5 | 12.6 nM | – | – | COc1cc2c(cc1C(F)(F)F)N(C(=O)Nc1cccc(-c3c(C)ccnc3C)c1)CC2 | – |
| 6000 nM | 320 | 200 nM | 0.631 nM | – | 16 | 10 nM | – | – | CCc1cc(NC(=O)N2CCc3cc(OC)c(C(F)(F)F)cc32)cc(-c2cccnc2)c1 | 1.2 mg/kg |
| – | 50 | 158 nM | 3.16 nM | 25.1 nM | 8 | – | – | – | CSc1cc2c(cc1C(F)(F)F)N(C(=O)Nc1cccc(-c3ccncc3)c1)CC2 | – |
